SENP8 block-1 = SENP8 protease inhibition | Q96LD8 | purified SENP8, Z-RLRGG-aminoluciferin cleavage, luminescence | inhibition, % at 10 µM | 330,000 compounds, 1.2% hits; in the data active = inhibition above about 50%
UBC13 polyUb = inhibitors of human UBC13 polyubiquitin chain formation; P61088; TR-FRET; inhibition, % at 20 µM; 330,000 compounds, 0.47% hits; in the data active = inhibition above about 45%, passing the limit was not always enough
Target sequence (P61088 whole entry, looked up): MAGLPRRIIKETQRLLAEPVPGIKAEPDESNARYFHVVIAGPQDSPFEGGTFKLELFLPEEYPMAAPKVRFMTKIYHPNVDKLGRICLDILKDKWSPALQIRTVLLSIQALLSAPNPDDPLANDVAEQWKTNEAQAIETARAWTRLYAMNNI
Apaf1 inhib = human Apaf-1 inhibition. O14727. reconstituted apoptosome caspase-3 activity, DEVD-Rh110 fluorescence. 330,000 compounds, 0.71% hits. inhibition, % at 20 µM; active = inhibition of at least 40% at 20 µM
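Material: reconstituted apoptosome with Apaf-1, cytochrome c, caspase-9, procaspase-3, dATP; medium: pH 7.5 Hepes buffer with CHAPS, BSA, DTT; also added: cytochrome c and DEVD-Rh110 substrate; timing: 30 min plus 50 min, RT; signal: Rh110 fluorescence intensity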
SENP8 block-2 = inhibitors of human SENP8 protease | 360,000 compounds, 0.64% hits | recombinant SENP8, Nedd8 substrate fluorescence | inhibition, % at 20 µM | Q96LD8; in the data active = inhibition mostly above about 40%, no sharp cut-off; inactive = mostly below about 27%
SENP6 block = inhibitors of human SENP6 protease. inhibition, % at 10 µM. 330,000 compounds, 1.8% hits. Q9GZR1. Recombinant SENP6 catalytic domain, aminoluciferin luminescence;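 active = inhibition above about 50% at the single tested dose, limit read from the data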
SENP7 inh = SENP7 protease inhibition. recombinant SENP7, Z-RLRGG-aminoluciferin luminescence, 40 min. inhibition, % at 5 µM. 330,000 compounds, 1.5% hits;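 active = inhibition above about 50% at the single test dose, limit read from the data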
Target sequence (Q9BQF6 706-1050 limits assumed): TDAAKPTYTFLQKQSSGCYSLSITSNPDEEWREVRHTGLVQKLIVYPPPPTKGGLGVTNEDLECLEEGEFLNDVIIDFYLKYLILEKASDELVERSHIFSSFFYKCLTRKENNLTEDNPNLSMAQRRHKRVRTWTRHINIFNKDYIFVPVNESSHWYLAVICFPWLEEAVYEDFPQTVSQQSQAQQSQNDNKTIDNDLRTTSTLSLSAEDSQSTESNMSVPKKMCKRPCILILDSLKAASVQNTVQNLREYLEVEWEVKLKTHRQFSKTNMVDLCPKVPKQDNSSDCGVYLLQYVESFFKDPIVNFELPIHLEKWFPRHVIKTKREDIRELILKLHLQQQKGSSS
Apaf-1 inh conf = Apaf-1 inhibition, single-dose confirmed; shares compounds with Apaf1 inhib; reconstituted apoptosome, caspase-3 DEVD-Rh110 fluorescence; inhibition, % at 20 µM; 1,800 compounds, 25% hits; AID 504614;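 active = mean inhibition of at least 40% at 20 µM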
Rh110 quench = Rh110 signal interference in Apaf-1 inhibitor counter-screen; shares compounds with Apaf1 inhib; Rh110 fluorescence interference, quenched caspase reaction; activation (fluorescence interference), % at 20 µM; 1,800 tested, under 10 active;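 active = signal rise of 40% or more at 20 µM, treated as a fluorescence artifact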
Apaf1 inh interf = counter-screen for Apaf-1 inhibitors: fluorescence interference, dose response | IC50, µM | fluorescence interference counterscreen, Apaf-1 assay format | shares compounds with Apaf1 inhib | 460 tested, under 10 active; call rule not given here
SENP8 conf = SENP8 (human) inhibition, single concentration confirmation; inhibition, % at 25 µM; 1,400 compounds, 15% hits; shares compounds with SENP8 block-2; purified SENP8, Nedd8-AMC/pro-Nedd8 cleavage fluorescence, 30 min; in the data active = inhibition mostly above about 39%, no sharp cut-off; inactive = mostly below about 34%
A number is an active result; . = inactive; / = not tested or not shown. An excerpt weighted towards active compounds, which were near 3% of everything screened.

SMILES	SENP8 block-1	UBC13 polyUb	Apaf1 inhib	SENP8 block-2	SENP6 block	SENP7 inh	Apaf-1 inh conf	Rh110 quench	SENP8 conf	others
CC(=O)c1cc(F)ccc1OCC(=O)Nc1ccc2c(c1)OCO2	.	.	.	.	.	.	/	/	/
C[C@H](CO)N1C[C@H](C)[C@@H](CN(C)C(=O)Nc2ccc3c(c2)OCO3)Oc2ccc(NC(=O)NC3CCCCC3)cc2C1=O	.	.	.	.	.	.	/	/	/
Nc1cccc2nsnc12	.	.	68	48	.	.	.	.	.
CSc1cnc2c(=O)n(C)c(=O)[nH]c2n1	.	.	.	.	.	.	/	/	/
COc1ccc(S(=O)(=O)c2ccc(OC)cc2)cc1	.	.	.	.	.	.	/	/	/
COc1ccc(-c2ccc(C(c3c(C)[nH][nH]c3=O)c3c(C)[nH][nH]c3=O)o2)c([N+](=O)[O-])c1	.	.	75	38	.	.	.	.	.
COc1ccc2c(c1)Cc1sc(NC(=O)c3cccnc3)nc1-2	86	.	89	64	89	84	.	.	.
C=CCn1c(-c2ccc(OC)cc2)csc1=Nc1c(C)n(C)n(-c2ccccc2)c1=O	.	.	.	.	.	.	/	/	/
CCC(COC(=O)c1ccccc1)Oc1cc(NCc2ccccc2)c2ncn(C(C)C)c2c1 (centres undefined)	.	.	69	44	.	.	.	.	/
CSc1nncc(/C(C)=N\Nc2ccccc2)n1	.	.	70	52	.	.	.	.	.
CC1(C)CC[C@]2(C(=O)n3ccnc3)CC[C@]3(C)[C@H](C(=O)C=C4[C@@]5(C)C=C(C#N)C(=O)C(C)(C)[C@@H]5CC[C@]43C)[C@@H]2C1	/	/	/	.	/	/	/	/	/
CC(C)COc1ccc(C(=O)Nc2sc3c(c2C(=O)O)CC(C)(C)OC3)cc1	.	.	.	.	.	.	/	/	/
c1cncc(Nc2nc(-c3cccs3)cs2)c1	.	.	.	.	.	.	/	/	/
CN(C)C=Nc1c(Br)cc(Br)c2nonc12	.	.	43	58	.	.	.	.	45
Cc1cc2[nH]c(=O)c(=O)[nH]c2cc1S(=O)(=O)NCc1ccc(Cl)cc1	.	.	.	.	.	.	/	/	/
COc1cc(Br)c(C(=O)c2nccc3cc(OC)c(OC)cc23)cc1OC	95	.	89	113	90	92	79	.	101	Apaf1 inh interf=.
CN(C)CCNc1ncnc2c1ncn2[C@H]1CN(Cc2cccnc2)C[C@@H](CO)O1	/	/	/	.	/	/	/	/	/
CC1CCCN(S(=O)(=O)c2cc(C(=O)NCCc3ccc(S(N)(=O)=O)cc3)ccc2Cl)C1 (centres undefined)	/	/	/	.	/	/	/	/	/
O=c1[nH]nc(CNc2ccc(O)cc2)c2ccccc12	.	.	94	114	.	.	.	.	.
COC(=O)/C(=C/Nc1ccc(O)cc1)[N+](=O)[O-]	.	.	91	74	.	.	.	.	.
CC(OC(=O)CCN=C1NS(=O)(=O)c2ccccc21)C(=O)Nc1ccc(F)cc1 (centres undefined)	.	.	.	.	.	.	/	/	/
CCOC(=O)c1c(NC(=O)COc2ccccc2F)sc2c1CC(C)(C)NC2(C)C	.	.	.	.	.	.	/	/	/
CSc1nncc(/C(C)=N\Nc2cccc(C)c2)n1	.	.	61	46	.	.	.	.	.
CC1(OC(=O)c2ccc(Cl)nc2)C(=O)C=C2C=C3CCCN3C=C2C1=O (centres undefined)	.	.	44	65	.	.	.	.	44
Cc1[nH][nH]c(=O)c1C(c1ccc(-c2ccc(Cl)c(Cl)c2)o1)c1c(C)[nH][nH]c1=O	.	.	79	74	.	.	.	.	63
SMILES	SENP8 block-1	UBC13 polyUb	Apaf1 inhib	SENP8 block-2	SENP6 block	SENP7 inh	Apaf-1 inh conf	Rh110 quench	SENP8 conf	others
O=C1CCCC2=C1C1(O)C(=O)c3ccccc3C1(O)O2 (centres undefined)	.	.	92	51	.	.	72	.	89	Apaf1 inh interf=.
CCOc1ccc(Oc2ccc(NC(=O)[C@@H](NC(N)=O)[C@@H](C)CC)cc2)cc1	.	.	.	.	.	.	/	/	/
Cc1[nH][nH]c(=O)c1C(c1ccc(-c2ccc(F)cc2)o1)c1c(C)[nH][nH]c1=O	.	.	72	75	.	.	.	.	72
CCOC(=O)c1nn(-c2ccccc2C)c(=O)c2c(N)scc12	.	.	47	47	.	.	.	.	.
COc1cccc(N(C(=O)CNC(=O)c2ccco2)C(C(=O)NC2CCCC2)c2ccco2)c1 (centres undefined)	.	.	.	.	.	.	/	/	/
COc1cccc2nc3cc(C)c(C)cc3nc12	95	.	84	42	91	97	.	.	78
O=C(CN1C(=O)c2ccccc2S1(=O)=O)NCc1c(F)cccc1F	.	.	.	.	.	.	/	/	/
CC1=NN(c2ccc(S(=O)(=O)O)cc2Cl)C(=O)C1	.	.	66	76	.	.	.	.	.
COc1ccccc1Cn1nnc2c(=O)[nH]c(C3CCN(C(=O)c4ccc(F)cc4)CC3)nc21	.	.	.	52.9	.	.	/	/	.
Cc1cc2c(N)cccc2nn1	95	.	97	114	91	.	.	.	45
COc1ccc(-c2cc(=O)n(CCC#N)[nH]2)cc1	.	.	94	43	.	.	.	.	.
CCc1nc2ccccc2c(C(=O)Nc2cc(C)ccc2C)c1C	.	.	.	.	.	.	/	/	/
O=C(Nc1ccc(F)cc1)Nc1ccc2c(c1)CCC2	.	.	.	.	.	.	/	/	/
O=c1cc(-c2cccc([N+](=O)[O-])c2)[nH][nH]1	.	.	68	43	.	.	.	.	.
CCCCOc1cc(NCc2ccccc2)c2ncn(C(C)C)c2c1	.	.	61	51	.	.	47	.	65	Apaf1 inh interf=.
COc1cc(O)c(NC(C)=O)c2nonc12	.	.	87	60	.	.	.	.	.
O=C1COc2ccccc2N1Cc1c(F)cccc1Cl	.	.	.	.	.	.	/	/	/
CC1=NN(c2cccc(Cl)c2)C(=O)C1	.	.	75	64	.	.	.	.	55
CN(C)c1cccc(Nc2ccc(-c3ccc(OC(F)(F)F)cc3)cn2)c1	/	/	/	.	/	/	/	/	/
Cc1ccc(N2CC(C(=O)OCC(=O)Nc3ccccc3F)CC2=O)cc1 (centres undefined)	.	.	.	.	.	.	/	/	/
COc1ccc(Cn2c(C3CC3)nc3ccc(NC(=O)c4cccnc4)cc3c2=O)cc1	.	.	.	.	.	.	/	/	/
CCOc1ccc(-c2c(C(=O)N/N=C/c3cccc(Br)c3)nnn2-c2nonc2N)cc1	.	.	.	.	.	.	/	/	/
